Compound activity: PubChem BioAssay, several laboratories
In the library only some 8.7% were active in any assay of this set; here they are far more common.
PostGolgi yeast: phenotypic screen on post-Golgi transport, primary screen. inhibition, % at 10 µM. post-Golgi transport phenotypic cell assay. AID 739, 2007. 98,000 tested, 0.9% active;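 further: yeast cells grown in 1536-well plates; yeast grown about 18 h at 30C before absorbance read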
PostGolgi ctrl: growth inhibition of yeast control strain, primary screen, counter-screen for post-Golgi transport modulator project; AID 738, 2007; 98,000 tested, 5% active; inhibition, % at 10 µM; efflux-deficient yeast background strain, growth absorbance A615, 16 h
PTK2B oligo ant: antagonists of Pyk2 self-association, primary screen, Q293 cells, FERM NanoBiT luminescence, HTS. 99,000 tested, 0.83% active. z-score (the deposit names both 25 µM and 10 µM). Protein-tyrosine kinase 2-beta (Homo sapiens), Q14289. hits give low values;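 active means Z-score of -3 or lower, scaled per plate to the spread of control and sample wells; inactive means z-score above -3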;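 further: negative z-score means lost luminescence so less FERM oligomerization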
Ecoli WT expand: growth inhibitors of wild-type E. coli, primary screen, strain BW25113, expanded library, OD600; OD600 absorbance; growth inhibition, % at 100 µM; 98,000 tested, 0.15% active;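 active means growth inhibition above about 50% at one test dose, limit read from the data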;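 further: growth measured after 20 h incubation at 37 °C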
tolC growth inh: growth inhibitors of E. coli tolC mutant, primary screen, strain BW25113 ΔtolC::kan, 384-well. OD615. growth inhibition, % at 10 µM (by protocol). 65,000 tested, 2.2% active;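 active means growth inhibition at or above a cutoff equal to the mean over every tested compound plus 3 SD, cut at about 60% in these data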;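 further: growth measured after 20 h incubation at 37 °C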
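Test system: E. coli BW25113 ΔtolC::kan bacteria; incubation: 37 °C, 20 h exposure; medium: LB broth supplemented with 50 µg/mL kanamycin; read-out basis: percent growth inhibition; signal: A615 absorbance measurement; compound: 10 µM final, single dose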
Cav32 inh: Cav3.2 calcium influx blockers – cell-based, Fluo-4 calcium fluorescence, FDSS, MLSMR library, primary screen. Voltage-dependent T-type calcium channel subunit alpha-1H (Homo sapiens), O95180. Cav3.2-expressing cells; hits give low values. B-score at 10 µM. AID 449739, 2010. 100,000 tested, 4% active;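 active means single-dose well whose peak fluorescence ratio is a statistical outlier from its plate by either plate-standardised score or position-corrected B-score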
* marks the source's active call; other numbers are inactive results; / = not tested or not shown. Unless noted, no stated cut-off is given here; in the data, active means inhibition above about 30%; inactive means the rest.

SMILES	PostGolgi yeast	PostGolgi ctrl	PTK2B oligo ant	Ecoli WT expand	tolC growth inh	Cav32 inh
Cc1nc2c(-c3ccc(F)cc3)c(C)nn2c(C)c1CCC(=O)N1CCN(c2ccccc2)CC1	-3	18	/	4	/	-0.52
CSc1nsc(SC)c1C(=O)N1CCN(S(=O)(=O)c2ccc(C)cc2)C1C (stereo not drawn)	-1	12	-1.5	-13	-8	0.015
COc1ccc(NC(=O)COC(=O)c2c3c(nc4ccccc24)CCCC3)cc1	0	34*	-4.5*	1	/	-2.6
O=C(CN1CCOCC1)Nc1scc(-c2ccccc2)c1C(=O)N1CCOCC1	-5	10	0.62	10	-11	1.1
O=C(NCc1cccs1)C1CCCN(c2nc3ccccc3o2)C1 (stereo not drawn)	13	42*	-0.07	-3	4	0.26
O=C(Nc1nc2c(s1)CCCC2)C1COc2ccccc2O1 (stereo not drawn)	23	0	/	5	31	-4.9*
Cc1cccc(N2C(=O)CC(N3CCN(Cc4ccc5c(c4)OCO5)CC3)C2=O)c1 (stereo not drawn)	11	4	2.4	3	-23	0.35
O=C(c1cc(C2CC2)on1)N1CCN(C(c2ccccc2)c2ccccc2)CC1	4	13	/	-4	65*	-0.23
Cc1cc2c(cc1C)CSC(c1ccccc1O)SC2	1	31*	-1	0	/	-0.058
Cc1noc(C)c1C(=O)NCCc1ccccc1	-15	-5	0.81	0	/	1.5
O=c1c2ccccc2nc(-c2ccoc2)n1CCc1ccccc1	-1	41*	0.35	-6	22	-1.7
COc1ccc(OC)c(C(=O)c2coc3ccc(O)cc23)c1	21	9	-1.4	4	24	-4.7*
O=C(Nc1ccc(Cl)c(Cl)c1)N(Cc1cccnc1)Cc1ccco1	96*	105*	-2.8	-11	45	/
CCOC(=O)c1c(C)[nH]c(C(=O)OC)c1CCC(=O)OC	-1	7	0	2	9	1.2
CCCOc1ccc(C2C(C(=O)OC)=CN(CCOC)C=C2C(=O)OC)cc1	0	14	-3.5*	6	13	-1.3
CCCC1S/C(=N/N=C/c2ccc(OC)cc2)N(Cc2ccccc2)C1=O (stereo not drawn)	-8	-2	0.26	-35	/	-3.6*
CCCOC(=O)c1ccc(Oc2cn[nH]c2-c2ccc(OCC)cc2O)cc1	2	0	-0.55	11	70*	0.61
COc1ccc2[nH]c(=O)c(CN(CCc3ccccc3)Cc3nnnn3CC3CCCO3)cc2c1 (stereo not drawn)	-1	8	0.82	3	19	-1.8
CCCN(CCC)c1nc(Cl)nc(NCc2ccco2)n1	21	38*	-1.6	-4	/	0.054
COc1ccccc1NC(=O)N1CCN(c2cccc(C(F)(F)F)c2)CC1	22	17	0.15	1	25	-2.2
Nn1c(=O)[nH]c2ccccc2c1=O	/	/	/	/	/	-0.1
CCSc1nnc(NC(=O)CSc2nc3c(cc2C#N)CCCC3)s1	6	2	-3.2*	-15	/	-0.53
CCOC(=O)N1CCN(C(=O)c2cn(-c3ccc(C)c(C)c3)c(=O)c3ccccc23)CC1	18	14	0.26	0	0	1.5
CCOC(=O)c1c(C)[nH]c(C(=O)C(C)OC(=O)c2cccc(OCc3c(C)noc3C)c2)c1C (stereo not drawn)	-6	8	-0.71	-18	43	-4.7*
Cn1c(Sc2ccc(Br)cc2)c(C=O)c2ccccc21	-2	32*	-0.7	-17	/	0.13
SMILES	PostGolgi yeast	PostGolgi ctrl	PTK2B oligo ant	Ecoli WT expand	tolC growth inh	Cav32 inh
COc1ccccc1-c1nnc(NC(=O)C(C)SC2=NCCS2)s1 (stereo not drawn)	11	38*	/	-9	11	-3.1
O=C1c2ccccc2C(Nc2ccc(Cl)cn2)N1Cc1ccccc1 (stereo not drawn)	3	58*	/	9	/	-5.1
Cc1ccc(-n2c(O)c(C=Nc3ccc4c(c3)OCO4)c3ccccc3c2=O)cc1C	1	7	-0.55	-5	/	-1.6
CCCSc1nnc2nc3c(nn12)c1ccccc1n3C	-2	6	/	2	-16	/
CCOCC(=O)Nc1cc(-c2cn3cccnc3n2)ccc1C	-21	36*	0.28	8	-19	/
O=c1c([N+](=O)[O-])c(N2CCCCC2)c2ccccc2n1-c1ccccc1	-4	-7	-0.82	-10	/	-0.59
